Laboratory results from ChEMBL document CHEMBL4325837, “Discovery of novel NO-releasing celastrol derivatives with Hsp90 inhibition and cytotoxic activities” (Eur J Med Chem, 2018).
The source made the active and inactive calls. No cut-off for these calls is given here.

What was measured:
A549 [1] = test: Antiproliferative activity against human A549 cells after 48 hrs by MTT assay; type: functional, cell-based; conditions: A549, 48 h
Outline: (§1)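 MTT assay. Cells were seeded at 5.0 × 10⁴ cells/ml in 100 μL per well and grown 24 h. They were then exposed to a range of concentrations for 48 h. MTT (5 mg/ml) was added for 4 h, the supernatant was removed and DMSO was added. OD was read at 570 nm. Assays were run in triplicate and IC50 is reported as mean ± SD, n = 3.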

MCF7 = test: Antiproliferative activity against human MCF7 cells after 48 hrs by MTT assay; type: functional, cell-based; conditions: MCF7, 48 h; outline: as §1
HOS = test: Antiproliferative activity against human HOS cells after 48 hrs by MTT assay; type: functional, cell-based; outline: as §1
HepG2 = test: Antiproliferative activity against human HepG2 cells after 48 hrs by MTT assay; type: functional, cell-based; conditions: HepG2, 48 h; outline: as §1
[2] = Drug metabolism in human A549 cells assessed as nitric oxide release at 4 uM measured up to 24 hrs; type: ADME, cell-based; conditions: a549, 24 h
Outline: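 A549 cells were seeded at 5.0 × 10⁴ cells/ml in 100 μL wells and grown 24 h at 37 °C. Hybrids were added at 4 μM for varying times, with 24 h used for the full set. NO was measured with a Nitrate/Nitrite assay kit against a standard curve, reading OD at 550 nm. Values are the mean of three independent experiments.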

A549 [3] = test: Induction of apoptosis in human A549 cells assessed as viable cells at 1.2 uM after 48 hrs by Annexin V-FITC/propidium iodide staining-based flow cytometric analysis (reference value: 98.5%); type: functional; conditions: A549, 48 h, read-out: Activity
A549 [4] = test: Induction of apoptosis in human A549 cells assessed as early apoptotic cells at 1.2 uM after 48 hrs by Annexin V-FITC/propidium iodide staining-based flow cytometric analysis (reference value: 0.5%); type: functional
A549 [5] = test: Induction of apoptosis in human A549 cells assessed as late apoptotic cells at 1.2 uM after 48 hrs by Annexin V-FITC/propidium iodide staining-based flow cytometric analysis (reference value: 0.4%); type: functional
A549 [6] = test: Induction of apoptosis in human A549 cells assessed as necrotic cells at 1.2 uM after 48 hrs by Annexin V-FITC/propidium iodide staining-based flow cytometric analysis (reference value: 0.6%); type: functional
[7] = target: Heat shock protein HSP90 (Homo sapiens) (UniProt P07900+P08238); test: Inhibition of HSP90 in human A549 cells assessed as decrease in Akt phosphorylation at 2.5 uM after 24 hrs by Western blot analysis; type: cell-based

SMILES: CC1=C(O)C(=O)C=C2C1=CC=C1[C@@]2(C)CC[C@@]2(C)[C@@H]3C[C@](C)(C(=O)OCCCCCCO[N+](=O)[O-])CC[C@]3(C)CC[C@]12C
- IC50 (A549 [1]): 3.67 µM
- IC50 (MCF7): 3.17 µM
- IC50 (HOS): 3.36 µM
- IC50 (HepG2): 4.71 µM

SMILES: CC1=C(O)C(=O)C=C2C1=CC=C1[C@@]2(C)CC[C@@]2(C)[C@@H]3C[C@](C)(C(=O)OCCCCO[N+](=O)[O-])CC[C@]3(C)CC[C@]12C
- IC50 (A549 [1]): 4.21 µM
- IC50 (MCF7): 3.82 µM
- IC50 (HOS): 2.43 µM
- IC50 (HepG2): 6.08 µM
- Drug metabolism [2]: Metabolite_Detected

SMILES: CC1=C(O)C(=O)C=C2C1=CC=C1[C@@]2(C)CC[C@@]2(C)[C@@H]3C[C@](C)(C(=O)O)CC[C@]3(C)CC[C@]12C [CELASTROL]
- IC50 (A549 [1]): 1.43 to 1.57 µM
- IC50 (MCF7): 1.56 µM
- IC50 (HOS): 0.93 µM
- IC50 (HepG2): 1.62 µM
- viability at 1.2 µM (A549 [3]): 75.8%
- Activity (A549 [4]): 7.8%
- Activity (A549 [5]): 11.2%
- Activity (A549 [6]): 5.2%
- inhibition [7]: Active

SMILES: CC1=C(O)C(=O)C=C2C1=CC=C1[C@@]2(C)CC[C@@]2(C)[C@@H]3C[C@](C)(C(=O)OCCCOc4no[n+]([O-])c4S(=O)(=O)c4ccccc4)CC[C@]3(C)CC[C@]12C
- IC50 (A549 [1]): 2.89 µM
- IC50 (MCF7): 2.12 µM
- IC50 (HOS): 1.87 µM
- IC50 (HepG2): 4.53 µM

SMILES: NCCCOc1no[n+]([O-])c1S(=O)(=O)c1ccccc1
- IC50 (A549 [1]): 25.5 µM

SMILES: CC1=C(O)C(=O)C=C2C1=CC=C1[C@@]2(C)CC[C@@]2(C)[C@@H]3C[C@](C)(C(=O)OCCCCCO[N+](=O)[O-])CC[C@]3(C)CC[C@]12C
- IC50 (A549 [1]): 5.32 µM
- IC50 (MCF7): 3.01 µM
- IC50 (HOS): 2.9 µM
- IC50 (HepG2): 3.4 µM
